Measured values from different studies.
Compare with care: the assays were run in different laboratories.
Target: Ephrin type-A receptor 4 (EPHA4, Homo sapiens, UniProt P54764)

| SMILES | effect on | technique | tested at | remaining binding [%] |
| --- | --- | --- | --- | --- |
| Nc1ncc2c(n1)-c1c([nH]c3ccc(C#CC4CC4)cc13)CCCC2 | binding | competition with immobilised ligand | 1 µM | 100 |
| CN(C)c1nccc(-c2cnc3ncccn23)n1 | binding | – | 1 µM | 100 |
| O=C1NC(c2ccccn2)Sc2ccccc21 (stereo not shown) | cell-free assay | competition with immobilised ligand | 1 µM | 89 |
| O=C(c1ccc(Nc2nccc(-c3cc4ccccc4s3)n2)cc1)N1CCC(N2CCCC2)CC1 | binding | competition with immobilised ligand | 1 µM | 91 |
| CNC(=O)c1ccc(Nc2ncc(C(F)(F)F)c(NCc3nccnc3N(C)S(C)(=O)=O)n2)cc1 | cell-free assay | competition with immobilised ligand | 0.1 µM | 99 |
| c1cncc(-c2cccc(Nc3nccc(NC4CCCCC4)n3)c2)c1 | binding | competition with immobilised ligand | 10 µM | 100 |
| C[C@@H]1CN(c2cc(-c3n[nH]c4ccc(OC5(C)CC5)cc34)ncn2)C[C@H](C)O1 | cell-free assay | competition with immobilised ligand | 0.1 µM | 89 |
| F[C@@H]1CCN(c2nccc(-c3cnn4ncccc34)n2)C1 | binding | – | 1 µM | 100 |
| COc1cnc(Nc2cccc(S(N)(=O)=O)c2)nc1N1CCN(c2ccccc2)CC1 | binding | competition with immobilised ligand | 1 µM | 97 |
| c1ccc(N2CCN(Cc3nc4ccccc4[nH]3)CC2)nc1 | cell-free assay | competition with immobilised ligand | 1 µM | 100 |
| CN(C)c1ncc(F)c(-c2cnn3ncccc23)n1 | binding | – | 1 µM | 100 |
| O=C(NCC1CCOCC1)c1n[nH]cc1NC(=O)c1c(F)cccc1F | binding | competition with immobilised ligand | 1 µM | 100 |
| O=C(c1ccc(Nc2ncc(Cl)c(-c3ccc(Cl)s3)n2)cc1)N1CCC(N2CCCC2)CC1 | binding | competition with immobilised ligand | 1 µM | 84 |
| C[C@@H]1CCN(c2nccc(-c3cnn4ncccc34)n2)C1 | binding | – | 1 µM | 100 |
| FC(F)(F)Oc1cccc(-c2cnc3ccc(-c4ccncc4)nn23)c1 | cell-free assay | competition with immobilised ligand | 5 µM | 92 |
| Cc1cnn2ncc(-c3ccnc(N(C)C)n3)c2c1 | binding | – | 1 µM | 96 |
| O=C(NCc1ncc(C(F)(F)F)cc1Cl)c1ccc2c(c1)C1(CCS(=O)(=O)CC1)[C@H](C1CC1)N2S(=O)(=O)c1ccc(F)cc1 | cell-free assay | competition with immobilised ligand | 1 µM | 100 |
| COc1ccnn2ncc(-c3ccnc(N(C)C)n3)c12 | binding | – | 1 µM | 95 |
| Cc1c(NC(=O)c2cc(C(N)=O)nc3cc(F)ccc23)c(C(F)(F)F)nn1Cc1ccc(C(C)(C)C)cc1 | cell-free assay | competition with immobilised ligand | 1 µM | 100 |
| O=C(c1ccc(Nc2ncc(Cl)c(-c3cc4ccccc4s3)n2)cc1)N1CCC(N2CCCC2)CC1 | binding | competition with immobilised ligand | 1 µM | 65 |
| CC(=O)Nc1c(C(C)=O)c(=O)n(C)c2nc(-c3ccc(Cl)cc3Cl)c(-c3ccc(Cl)cc3)cc12 | cell-free assay | competition with immobilised ligand | 1 µM | 96 |
| N[C@@H]1CCN(c2nccc(-c3cnn4ncccc34)n2)C1 | binding | – | 1 µM | 97 |
